Hits are enriched below; roughly 3.1% of the tested compounds scored in any of these assays.
CHO parental Ca: counter-screen: ATP calcium response change in parental CHO cells; parental CHO-K1, ATP-induced calcium, Fluo-8 fluorescence; inhibition, % at 5.6 µM; 330,000 compounds, 0.63% hits; AID 463079;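 active = inhibition above that plate's mean sample inhibition plus 3 SD, cut at about 26% in these data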;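 also: 0% = ATP-challenged DMSO wells and 100% = DMSO wells without ATP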
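test system = CHO parental line | reagent = ATP stimulus | measured by = intracellular calcium via Fluo-8 no-wash fluorescent dye | control set = ATP and no-ATP DMSO wells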
GPR7 antagonist: antagonists of human GPR7 (neuropeptides B/W receptor 1) | P48145 | GPR7-expressing cells, fluorescence antagonist assay | inhibition, % at 4.4 µM | 290,000 compounds, 1.1% hits; in the data active = inhibition above about 16%, passing the limit was not always enough;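 also: cells stimulated with the agonist NPW; 0% = agonist with vehicle and 100% = vehicle without agonist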
Target sequence (P48145 whole entry, looked up): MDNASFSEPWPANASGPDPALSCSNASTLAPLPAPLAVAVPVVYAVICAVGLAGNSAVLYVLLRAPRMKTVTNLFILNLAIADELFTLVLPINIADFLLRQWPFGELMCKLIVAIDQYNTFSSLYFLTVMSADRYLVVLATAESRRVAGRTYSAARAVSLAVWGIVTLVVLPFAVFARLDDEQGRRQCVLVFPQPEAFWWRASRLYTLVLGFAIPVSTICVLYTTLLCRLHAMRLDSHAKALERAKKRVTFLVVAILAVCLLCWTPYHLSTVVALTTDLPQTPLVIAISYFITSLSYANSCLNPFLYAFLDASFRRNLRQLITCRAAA
OX1R antag-1: antagonists of human orexin 1 receptor. O43613. CHO/OX1R cells, Fluo-8 calcium fluorescence, orexin A. inhibition, % at 5 µM. 330,000 compounds, 0.43% hits;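 active = inhibition above its plate's threshold, mean inhibition of all tested compounds on the plate plus 3 SD, cut at about 37% in these data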;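 also: 0% = orexin A challenge wells and 100% = SB-334867-A antagonist wells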
GalR3 antagonist: human GalR3 antagonism; O60755; HEK293 GalR3-CNG cAMP membrane potential fluorescence; galR3 body fused to GalR1 C-terminus; inhibition, % at 3 µM; 360,000 compounds, 0.44% hits;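 active = inhibition above the screen-wide average plus 3 SD, cut at about 13% in these data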;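 also: forskolin and galanin both at EC90 stimulate the cells; cAMP rise reported by CNG channel membrane potential dye signal; 0% = forskolin plus galanin with DMSO and 100% = forskolin alone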
Target sequence (O60755 1-299 limits assumed): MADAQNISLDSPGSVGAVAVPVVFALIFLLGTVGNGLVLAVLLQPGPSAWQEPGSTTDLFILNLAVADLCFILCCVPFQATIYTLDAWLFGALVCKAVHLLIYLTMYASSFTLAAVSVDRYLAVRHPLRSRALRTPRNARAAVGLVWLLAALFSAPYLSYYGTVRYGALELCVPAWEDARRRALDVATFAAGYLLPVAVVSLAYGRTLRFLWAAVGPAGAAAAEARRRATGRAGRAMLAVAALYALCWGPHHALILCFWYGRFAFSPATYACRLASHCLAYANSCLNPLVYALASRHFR
OX1R antag-2: antagonists of human orexin 1 receptor (OX1R). O43613. OX1R-expressing cells, FRET antagonist read-out. inhibition, % at 6.6 µM. 330,000 compounds, 1.8% hits; in the data active = inhibition mostly above about 38%, no sharp cut-off; inactive = mostly below about 40%;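 also: 0% = agonist challenge alone and 100% = reference antagonist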
The depositor's hits bear a star; . = no result given.

SMILES | CHO parental Ca | GPR7 antagonist | OX1R antag-1 | GalR3 antagonist | OX1R antag-2
Cc1nc2cc(-c3ccc(F)cc3)[nH]n2c(=O)c1C | 42* | 2 | 28 | -11 | 46
COc1ccc2c(c1)c1nnc(SCC(=O)NC3CC3)nc1n2C | -10 | -7 | -11 | -7 | 85*
Cc1ccccc1N(CC(=O)N/N=C/c1ccc(N(C)C)cc1)C(=O)c1ccccc1 | -20 | -4 | -26 | -4 | 63*
CCOC(=O)C1=CCN(S(=O)(=O)c2cccc(Cl)c2)C1c1ccc(Cl)cc1 (centres undefined) | . | . | . | -6 | .
Cn1cc(C(=O)N/N=C/c2cccc([N+](=O)[O-])c2)c2ccccc21 | -17 | -6 | 9 | 5 | 43*
O=C(/C=C(\Nc1ccc(Br)c(F)c1)c1ccccc1)c1ccccc1 | . | . | . | -7 | .
O=C1CCCN1c1ccc(S(=O)(=O)NCCOc2ccccc2)cc1 | -9 | -12 | -22 | -8 | 34
C=CCn1c(Sc2ncc([N+](=O)[O-])s2)n[nH]c1=O | 11 | 0 | 21 | 4 | 57*
CCCN(CCC)CCN1CCN(C(=O)[C@H](CCc2ccccc2)NC(=O)[C@H]2O[C@@H](n3cnc4c(N)ncnc43)[C@H](O)[C@@H]2O)CC1 | . | . | . | -5 | .
COc1cccc(/C=N/Nc2nnc(C)n2N)c1OCc1ccccc1Cl | 2 | -1 | -1 | -2 | 67*
CCOCCCn1c(=NC(C)=O)c(C(=O)OCC)cc2c(=O)n3ccccc3nc21 | -2 | -4 | -7 | -7 | 59*
COC(=O)c1ccc(CN2C(=O)[C@]3(OCCC=C[C@H]3C)c3cc(OC)ccc32)cc1 | . | . | . | -8 | .
C[C@@H]1CN([C@H](C)CO)C(=O)c2cc(C#CC3CCCCC3)cnc2O[C@H]1CN(C)Cc1cccnc1 | . | . | . | -7 | .
COc1cccc(-c2nn(C)c3sc(C(=O)NCc4ccc5c(c4)OCO5)cc23)c1 | -8 | -2 | -24 | 1 | 23
COc1ccc2oc(=O)c(-c3cn4ccc(C)cc4n3)cc2c1 | -14 | -2 | -10 | -5 | 17
O=C(Cc1ccc(Cl)cc1)Nc1ccncc1 | 27 | -2 | 3 | -6 | 11
CCc1nnc(N2C(=O)c3cccc4cccc(c34)C2=O)s1 | -18 | -6 | -16 | -2 | 71*
CC1Cc2ccccc2N1C(=O)CN(C)S(=O)(=O)c1cccc2cccnc12 (centres undefined) | 2 | -8 | -3 | -2 | 56*
Cc1cc(C)c(CN2CCN(C(=O)Cn3cnc(C(=O)Nc4ccc(C)c(C)c4)n3)CC2)c(C)c1 | 55* | . | 59* | -9 | -1
CC(C)OCCCNC1=C(Cl)C(=O)c2ccccc2C1=O | -7 | 6 | -18 | 3 | 69*
c1ccc2c(c1)oc1c(-c3cccc4nccn34)cccc12 | . | . | . | -7 | .
Cc1csc(=O)n1CC(=O)OCc1nnc(-c2ccc(Cl)cc2)o1 | -17 | . | -23 | -5 | 17
N#C/C(=C\c1ccc(N2CCCCC2)o1)C(=O)Nc1cccc(Br)c1 | 83* | 11 | 92* | -5 | 31
O=c1[nH]c(CSc2nc3ccccc3[nH]2)nc2c1cnn2-c1ccccc1 | 52* | -5 | 90* | 2 | 106*
Nc1ccn([C@@H]2O[C@H](C(=O)N[C@H](Cc3ccccc3)C(=O)N[C@H]3CCCCNC3=O)[C@@H](O)[C@H]2O)c(=O)n1 | . | . | . | -5 | .
SMILES | CHO parental Ca | GPR7 antagonist | OX1R antag-1 | GalR3 antagonist | OX1R antag-2
O=C(O)c1ccc(C(S(=O)(=O)c2ccccc2)S(=O)(=O)c2ccccc2)cc1 | . | . | . | -5 | .
CC(C)N(Cc1ccccc1)S(=O)(=O)c1n[nH]c(C(C)(C)C)n1 | . | . | . | -8 | .
CC1CCN(S(=O)(=O)c2ccc(NC(=O)CNC3CCCCC3)cc2)CC1 | -11 | -1 | -12 | -7 | 4
OC(c1ccc(F)c(F)c1)c1nc(-c2csc3ccccc23)cs1 (centres undefined) | . | . | . | -3 | .
CC(=O)c1ccc(N=Nc2c(C)[nH][nH]c2=O)cc1 | -29 | . | -11 | 0 | 43
CCOCCCNCC(O)c1ccccc1 (centres undefined) | -5 | -7 | -10 | -2 | 22
COc1ccc(-c2cc3ccccc3n2CC(O)CNC(CO)(CO)CO)cc1 (centres undefined) | -14 | 15* | -17 | -6 | -2
O=C(c1cc(COc2ccc(F)cc2Cl)on1)N1CCCC(OCc2cccnc2)C1 (centres undefined) | 8 | -18 | -22 | 7 | 26
COc1ccc(OC)c(S(=O)(=O)N/N=C\c2ccc3c(c2)OCO3)c1 | 3 | 0 | 0 | -3 | 3
Cc1ccc(N=Nc2c(N)[nH]n3c(=O)cc(C)nc23)cc1 | -8 | -9 | -16 | -5 | 8
N#C/C(=C\c1ccc(N2CCCCC2)o1)C(N)=O | -4 | -16 | 1 | 0 | 42*
Cc1cccnc1CN1CCN(C(=O)c2cc(COc3ccc4ncccc4c3)on2)CC1 | 60* | -9 | 49* | 5 | 53
CCn1c2c(n(C(C)=O)c1=O)C[C@@H](c1ccccc1)[C@@H](C)[C@@H](C(=O)N1CCCC1)C2 | . | . | . | -5 | .
O=C(NCCc1ccccc1)C(NS(=O)(=O)c1cccc2nsnc12)c1ccccc1 (centres undefined) | -18 | -6 | -15 | -12 | 74*
CC(=O)Nc1ccc(S(=O)(=O)N2CCN(S(=O)(=O)N3CCCCCC3)CC2)cc1 | -15 | 19* | -23 | -1 | 9
Cc1cc(N2CCCC2=O)cc(C)c1S(=O)(=O)NCCOc1ccc(C(C)(C)C)cc1 | 41* | -2 | 67* | -11 | 70*
O=[N+]([O-])c1ccc(N2CCN(c3cccc(Cl)c3)CC2)cn1 | 0 | 21* | -14 | -14 | 9
COc1ccc(NS(=O)(=O)c2cc(N/C(=N\S(=O)(=O)c3ccccc3)c3ccc(F)cc3)ccc2Cl)cc1 | -5 | 34* | 6 | -4 | 7
C#CCNC(=O)C[C@H]1C[C@@]2(C(=O)OC)C(=C[C@H](C(C)(C)C)O[C@@H]2C)N(CCC2=CCCCC2)C1=O | . | . | . | -7 | .
COc1ccc(OC)c(-n2c(-c3cc(-c4ccc(F)cc4)n[nH]3)n[nH]c2=S)c1 | -27 | -11 | -11 | 15* | 12
CC(C)(C)c1nc(NC(=O)Nc2ccccc2)sc1Br | 47* | 32* | 60* | -7 | 24
COC(=O)[C@]12C[C@H](CC(=O)N3CCN(C(=O)c4ccco4)CC3)C(=O)N(Cc3ccccc3)C1=C[C@H](C1CCCC1)O[C@@H]2C | . | . | . | -2 | .
Cc1cc(/C=N/n2cnnc2)c(C)n1-c1ccc(OCc2ccc(Cl)cc2Cl)cc1 | 45* | -2 | 53* | . | 50
COCCNC(=O)C(c1ccc(F)cc1)N(Cc1cccs1)C(=O)CCC(=O)Nc1ccccn1 (centres undefined) | -18 | -7 | 17 | -8 | 76*
N#CC1=C(N)NC(SCc2ccc(Br)cc2)=C(C#N)C12CCCCC2 | 45* | 4 | 5 | 0 | 19
Cc1ccc(C(=O)Sc2cccccc2=O)cc1 | 54* | 24 | 53* | -10 | 8
COCCNC(=S)N1CCC(c2nc(-c3ccc(N(C)C)cc3)no2)CC1 | -7 | -11 | -14 | -9 | 15
COc1cc(NC(=O)C2CCCN(S(=O)(=O)c3cccc4nsnc34)C2)cc(OC)c1 (centres undefined) | -5 | -2 | -9 | -2 | 48*
O=C(N/N=C/c1ccc([N+](=O)[O-])cc1)c1[nH]ncc1Br | -5 | -2 | -13 | -7 | 58*
CCCCNC(=O)C1(C)CCCCN1C(=O)c1ccc(OC)c(C(F)(F)F)c1 (centres undefined) | . | . | . | -7 | .

Compound activity as filed in PubChem BioAssay.
